Data on 3 compounds can be found in ChEMBL document CHEMBL2046398, “Optimization of (2,3-dihydro-1-benzofuran-3-yl)acetic acids: discovery of a non-free fatty acid-like, highly bioavailable G protein-coupled receptor 40/free fatty acid receptor 1 agonist as a glucose-dependent insulinotropic agent” (J Med Chem, 2012).

For data set [1], the species on record is Rattus norvegicus. Briefly: Drug metabolism in rat assessed as taurine conjugate formation measured in bile. Format: ADME, organism-based. The note with it: in vivo.
The species entered for data set [2] is Rattus norvegicus. In words: Drug metabolism in rat assessed as biphenylylcarboxylic acid derivative formation in feces. The class given is ADME, organism-based. The note with it: in vivo.
Data set [3] is filed under the species Rattus norvegicus. Briefly: Drug metabolism in rat assessed as taurine conjugate formation measured in feces. The class given is ADME, organism-based. The note with it: in vivo.
The species entered for data set [4] is Canis familiaris. In words: Drug metabolism in dog assessed as beta-oxidation derivative formation. Format: ADME, organism-based, Canis lupus familiaris. Particulars: in vivo.
The species named for data set [5] is Canis familiaris. In words: Drug metabolism in dog assessed as taurine conjugate formation measured in feces. Format: ADME, organism-based, Canis lupus familiaris. The note with it: in vivo.
The species named for data set [6] is Rattus norvegicus. Briefly: Drug metabolism in rat assessed as acyl glucuronide derivative formation in bile. Format: ADME, organism-based. Particulars: in vivo.
For data set [7], the species on record is Rattus norvegicus. In words: Drug metabolism in rat assessed as beta-oxidation derivative formation. Format: ADME, organism-based. Particulars: in vivo.
The species entered for data set [8] is Canis familiaris. In words: Drug metabolism in dog assessed as acyl glucuronide derivative formation measured in feces. Format: ADME, organism-based, Canis lupus familiaris. Particulars: in vivo.
Data set [9] is filed under the species Rattus norvegicus. In words: Drug metabolism in rat assessed as acyl glucuronide derivative formation measured in feces. The class given is ADME, organism-based. Particulars: in vivo.
The species named for data set [10] is Rattus norvegicus. Briefly: Drug metabolism in rat assessed as biphenylylcarboxylic acid derivative formation. The class given is ADME, organism-based. The note with it: in vivo.
Data set [11] is filed under the species Canis familiaris. Briefly: Drug metabolism in dog assessed as biphenylylcarboxylic acid derivative formation measured in feces. Format: ADME, organism-based, Canis lupus familiaris. Particulars: in vivo.
Data set [12] concerns Rattus norvegicus. In words: Insulinotropic activity in po dosed Goto-Kakizaki rat assessed as increase in plasma insulin secretion administered 1 hr prior to glucose-challenge by oral glucose tolerance test. Format: functional. Summed up:
(§1)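 Male GK rats, 41 weeks old, were fasted overnight. They received compound suspended in 0.5% methylcellulose orally, 1–10 mg/kg, 1 h before a 1 g/kg oral glucose load. Tail-vein blood was taken pre-dose, at 0 min and at 10, 30, 60 and 120 min. Plasma glucose was read by autoanalyzer and insulin by radioimmunoassay, with AUC0–120min. n = 6. Williams/Shirley–Williams tests versus vehicle.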

The subject of data set [13] is Rattus norvegicus. Briefly: Insulinotropic activity in po dosed fasted Wistar fatty rat assessed as […] administered 1 hr prior to glucose-challenge by oral glucose tolerance test relative to vehicle control. The class given is functional. Summed up: (§2)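 Female Wistar fatty rats, 12–17 weeks old, were fasted overnight. They were dosed orally with compound in 0.5% methylcellulose 1 h (1 mg/kg) or 4 h (3 mg/kg) before a 1 g/kg oral glucose load. Plasma glucose was sampled to 120 min, n = 6. Effective dose was defined by statistical significance on plasma glucose AUC versus vehicle.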

Data set [14] relates to Rattus norvegicus. In words: Insulinotropic activity in po dosed fasted Wistar fatty rat assessed as […] administered 4 hr prior to glucose-challenge by oral glucose tolerance test relative to vehicle control. The class given is functional. Summed up:
as §2

Data set [15] has as its system Rattus norvegicus. Briefly: Insulinotropic activity in po dosed Goto-Kakizaki rat assessed as decrease in plasma glucose level administered 1 hr prior to glucose-challenge by oral glucose tolerance test. The class given is functional. The essentials: as §1
The subject of data set [16] is Rattus norvegicus. Briefly: Insulinotropic activity in Goto-Kakizaki rat assessed as decrease in plasma glucose level at 1 to 10 mg/kg, po administered 1 hr prior to glucose-challenge by oral glucose tolerance test. Format: functional, organism-based. Particulars: TDE = time-dependent effect. Summed up:
as §1

In data set [17] the target is Free fatty acid receptor 1 (Homo sapiens, UniProt O14842). Briefly: Agonist activity at human GP40 receptor expressed in CHO cells assessed as increase in intracellular calcium level at 10 uM for 90 secs by FLIPR assay in the presence of 0.1% BSA relative to gamma-linolenic acid. The class given is functional, cell-based. Summed up: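 CHO dhfr cells stably expressing human GPR40/FFA1 (NM_005303) plated overnight at 37 °C, 5% CO₂, then loaded 60 min at 37 °C with Fluo 4 AM (2.5 μg/mL), 2.5 mmol/L probenecid and 0.1% fatty acid-free BSA. Ca²⁺ rise after compound addition read on FLIPR Tetra for 90 s. Activity = (test − vehicle)/(10 μM γ-linolenic acid − vehicle) × 100.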

The subject of data set [18] is Rattus norvegicus. In words: Insulinotropic activity in Goto-Kakizaki rat assessed as increase in plasma insulin secretion at 1 to 10 mg/kg, po administered 1 hr prior to glucose-challenge by oral glucose tolerance test. Format: functional, organism-based. The note with it: TDE = time-dependent effect. The essentials:
as §1

Data set [19] concerns Rattus norvegicus. In words: Insulinotropic activity in Goto-Kakizaki rat assessed as increase in plasma insulin secretion at 1 to 10 mg/kg, po after 1 hr measured at glucose charge (0 mins).

Calls of active or inactive are those of the source. No cut-off for these calls is given here.

Sequence of Free fatty acid receptor 1 (O14842 whole entry): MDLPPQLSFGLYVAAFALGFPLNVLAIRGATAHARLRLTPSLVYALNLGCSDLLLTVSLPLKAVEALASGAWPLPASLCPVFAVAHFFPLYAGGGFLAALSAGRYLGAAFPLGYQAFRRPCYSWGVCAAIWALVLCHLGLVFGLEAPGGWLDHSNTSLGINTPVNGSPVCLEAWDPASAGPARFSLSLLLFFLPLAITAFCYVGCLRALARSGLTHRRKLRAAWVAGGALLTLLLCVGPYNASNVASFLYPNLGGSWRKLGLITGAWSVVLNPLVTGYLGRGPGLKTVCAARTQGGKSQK

As to `Cc1cc(OCCCS(C)(=O)=O)cc(C)c1-c1cccc([14CH2]Oc2ccc3c(c2)OC[C@H]3CC(=O)O)c1`, the Drug metabolism entry in [1] is “Active”; in data set [2], “Active”; in data set [3], “Active”; in data set [4], “Not Active”; in [5], “Active”; in data set [6], “Active”. The Drug metabolism entry in [7] is given as “Not Active”; in data set [8], “Active”; in data set [9], “Active”; in [10], “Active”; in [11], “Active”.

`Cc1cc(OCCCS(C)(=O)=O)cc(C)c1-c1cccc(COc2ccc3c(c2)OC[C@H]3CC(=O)O)c1.O`: the values for the minimal effective dose in [12] (read-out: MED) and in [15] (read-out: MED) were 10 mg/kg and 3 mg/kg, respectively. The ED came out at 1 mg/kg in data set [13] and 3 mg/kg in data set [14].

In the case of `Cc1cc(OCCCS(C)(=O)=O)cc(C)c1-c1cccc(COc2ccc3c(c2)OC[C@H]3CC(=O)O)c1`, the Activity entry in data set [16] is “tde”; in data set [12], “Dose-dependent effect”; in data set [15] it was “Dose-dependent effect”; in data set [18], “tde”. Besides, the Efficacy in data set [17] worked out at 107%. Also, the outcome in [19] was Active.
